Some results are limits rather than exact numbers.

Series [1] has as its system CCRF-CEM. The series can be described thus: Cytotoxicity against human CCRF-CEM cells assessed as reduction in measured protein incubated for 48 hrs by SRB assay. The format is functional. Conditions: read-out: LC50 (the source's name). An outline of the steps:
(§1)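 Tested in the NCI-60 panel with a five-dose response curve, each value the mean of 2 experiments.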

Series [2] relates to MOLT-4. The series can be described thus: Cytotoxicity against human MOLT4 cells assessed as reduction in measured protein incubated for 48 hrs by SRB assay. The format is functional. Conditions: MOLT-4, 48 h, read-out: LC50 (the source's name). An outline of the steps: as §1
(In SRB staining, fixed cells bind dye roughly in proportion to their protein.)

The subject of series [3] is NCI-H322M. In words: Cytotoxicity against human NCI-H322M cells assessed as reduction in measured protein incubated for 48 hrs by SRB assay. Format: functional. Conditions: read-out: LC50 (the source's name). An outline of the steps:
as §1

The test system of series [4] is CCRF-CEM. In words: cells. The format is functional. Conditions: Homo sapiens, 48 h.
The subject of series [5] is MOLT-4. In words: Therapeutic index, ratio of LC50 for human MOLT4 cells to GI50 for human MOLT4 cells. The format is functional. An outline of the steps: (§2)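 NCI-60 panel screen using five-dose response curves, each value an average of 2 experiments. […] The therapeutic index is calculated as LC50/GI50 for the same cell line.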
Series [6] has as its system MOLT-4. In words: cells. The format is functional. Conditions: Homo sapiens, MOLT-4, 48 h.
Series [7] concerns NCI-H322M. In words: Therapeutic index, ratio of LC50 for human NCI-H322M cells to GI50 for human NCI-H322M cells. Format: functional. An outline of the steps: as §2
In another series the test system is A549. The series can be described thus: cells. Conditions: Homo sapiens, A549, 48 h. The format is functional.
Series [8] has as its system CCRF-CEM. In words: Therapeutic index, ratio of LC50 for human CCRF-CEM cells to GI50 for human CCRF-CEM cells. Format: functional. The procedure, abridged:
as §2

The next series relates to NCI-H460. The series can be described thus: cells. Format: functional. Conditions: Homo sapiens, NCI-H460, 48 h.
The test system of series [9] is NCI-H322M. The series can be described thus: cells. The format is functional. Particulars: Homo sapiens, 48 h.
Series [10] addresses T1, Epidermal growth factor receptor (Homo sapiens, UniProt P00533, L858R). The series can be described thus: Binding affinity to human partial length EGFR L858R mutant (R669 to V1011 residues) expressed in bacterial expression system under predilution/full equilibration condition by scanKINETIC assay. The procedure, abridged:
(§3)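 Binding kinetics are read from Kd values measured under four dose-response arms. Arm A is full equilibration. Arm B is equilibrate, then 3-fold dilution, then equilibrate. Arm C is partial equilibration. Arm D is predilution followed by full equilibration. Comparing the arms assesses reversibility of binding.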

Series [11] deals with T1, Epidermal growth factor receptor. In words: Binding affinity to human partial length EGFR L858R mutant (R669 to V1011 residues) expressed in bacterial expression system under equilibrate/3-fold dilution/eqiulibrate condition by scanKINETIC assay. An outline of the steps:
as §3

Series [12] shares this target. In words: Binding affinity to human partial length EGFR L858R mutant (R669 to V1011 residues) expressed in bacterial expression system under full equilibrating condition by scanKINETIC assay. An outline of the steps: as §3
The target is the same in series [13]. The series can be described thus: Binding affinity to human partial length EGFR L858R mutant (R669 to V1011 residues) expressed in bacterial expression system under partial equilibration condition by scanKINETIC assay. The procedure, abridged:
as §3

Series [14] in a line: Half life in human S9 fraction. Format: ADME, subcellular.
The target in series [15] is Epidermal growth factor receptor (Homo sapiens, UniProt P00533, E746-A750DEL). In words: Binding affinity to human partial length EGFR E746-A750 deletion mutant expressed in bacterial expression system by KinomeScan assay. The procedure, abridged:
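Competition binding against an immobilized active-site-directed ligand. Bound kinase is quantified by qPCR of its DNA tag. Kd values come from duplicate 11-point dose-response curves.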

In series [16] the target is Receptor tyrosine-protein kinase erbB-2 (Homo sapiens, UniProt P04626). In words: Inhibition of probe binding to HER2 (unknown origin) using rabbit reticulate lysate system after 1 hr by luminescence assay. An outline of the steps: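 Homogeneous competition binding in rabbit reticulocyte lysate with kinase expressed in the lysate. IC50 taken from a ten-point dose-response curve; value is the average of triplicate experiments.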
Sequence of Receptor tyrosine-protein kinase erbB-2 (P04626 whole entry): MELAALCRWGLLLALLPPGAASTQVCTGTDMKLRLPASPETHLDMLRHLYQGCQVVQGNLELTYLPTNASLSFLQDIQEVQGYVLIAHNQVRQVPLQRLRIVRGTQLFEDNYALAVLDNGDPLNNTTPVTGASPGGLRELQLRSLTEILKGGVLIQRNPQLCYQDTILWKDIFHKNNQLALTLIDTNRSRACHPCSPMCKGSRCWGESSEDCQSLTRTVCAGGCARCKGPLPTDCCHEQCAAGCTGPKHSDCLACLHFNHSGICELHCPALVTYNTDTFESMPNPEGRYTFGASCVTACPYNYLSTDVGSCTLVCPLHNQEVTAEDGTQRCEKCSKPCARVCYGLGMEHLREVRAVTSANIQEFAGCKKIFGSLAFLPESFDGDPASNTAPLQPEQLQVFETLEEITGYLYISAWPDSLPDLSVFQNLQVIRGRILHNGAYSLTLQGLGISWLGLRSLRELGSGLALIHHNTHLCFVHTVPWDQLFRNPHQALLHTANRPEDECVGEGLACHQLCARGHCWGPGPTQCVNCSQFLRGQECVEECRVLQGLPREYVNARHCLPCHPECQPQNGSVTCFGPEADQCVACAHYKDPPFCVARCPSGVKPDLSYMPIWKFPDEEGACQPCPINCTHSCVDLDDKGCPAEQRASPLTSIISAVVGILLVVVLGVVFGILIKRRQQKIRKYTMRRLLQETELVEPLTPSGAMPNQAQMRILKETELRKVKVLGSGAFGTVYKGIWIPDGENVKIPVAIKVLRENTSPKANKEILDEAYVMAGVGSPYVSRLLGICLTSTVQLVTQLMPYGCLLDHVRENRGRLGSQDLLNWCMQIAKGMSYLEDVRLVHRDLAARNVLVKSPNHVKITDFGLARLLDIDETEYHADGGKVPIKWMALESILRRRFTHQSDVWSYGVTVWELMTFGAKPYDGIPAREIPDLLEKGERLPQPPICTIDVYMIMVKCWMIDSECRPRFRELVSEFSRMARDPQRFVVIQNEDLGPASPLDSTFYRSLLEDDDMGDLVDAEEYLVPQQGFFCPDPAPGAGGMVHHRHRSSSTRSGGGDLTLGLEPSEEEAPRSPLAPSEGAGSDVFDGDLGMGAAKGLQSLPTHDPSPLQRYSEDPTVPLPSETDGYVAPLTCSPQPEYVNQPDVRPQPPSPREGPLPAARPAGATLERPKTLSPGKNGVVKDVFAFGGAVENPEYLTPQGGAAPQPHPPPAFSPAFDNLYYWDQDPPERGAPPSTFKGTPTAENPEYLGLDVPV

Series [17] has as its target T1, Epidermal growth factor receptor.
For the next series, the species on record is Homo sapiens. In words: Selectivity ratio, ratio of IC50 for probe binding to HER2 (unknown origin) to IC50 for probe binding to EGFR L858R mutant (unknown origin). The procedure, abridged: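 Ratio of two IC50 values measured in the rabbit reticulocyte lysate competition binding assay: HER2 and EGFR L858R. Each IC50 comes from displacement of an active-site-dependent probe, read by luminescence, with a ten-point dose-response. Each IC50 is the average of triplicate experiments.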

The target of series [18] is Epidermal growth factor receptor (Homo sapiens, UniProt P00533). The series can be described thus: Inhibition of probe binding to wild type EGFR (unknown origin) using rabbit reticulate lysate system after 1 hr by luminescence assay.
Sequence of Epidermal growth factor receptor (Homo sapiens, UniProt P00533) (P00533 whole entry, the tested form may be a part): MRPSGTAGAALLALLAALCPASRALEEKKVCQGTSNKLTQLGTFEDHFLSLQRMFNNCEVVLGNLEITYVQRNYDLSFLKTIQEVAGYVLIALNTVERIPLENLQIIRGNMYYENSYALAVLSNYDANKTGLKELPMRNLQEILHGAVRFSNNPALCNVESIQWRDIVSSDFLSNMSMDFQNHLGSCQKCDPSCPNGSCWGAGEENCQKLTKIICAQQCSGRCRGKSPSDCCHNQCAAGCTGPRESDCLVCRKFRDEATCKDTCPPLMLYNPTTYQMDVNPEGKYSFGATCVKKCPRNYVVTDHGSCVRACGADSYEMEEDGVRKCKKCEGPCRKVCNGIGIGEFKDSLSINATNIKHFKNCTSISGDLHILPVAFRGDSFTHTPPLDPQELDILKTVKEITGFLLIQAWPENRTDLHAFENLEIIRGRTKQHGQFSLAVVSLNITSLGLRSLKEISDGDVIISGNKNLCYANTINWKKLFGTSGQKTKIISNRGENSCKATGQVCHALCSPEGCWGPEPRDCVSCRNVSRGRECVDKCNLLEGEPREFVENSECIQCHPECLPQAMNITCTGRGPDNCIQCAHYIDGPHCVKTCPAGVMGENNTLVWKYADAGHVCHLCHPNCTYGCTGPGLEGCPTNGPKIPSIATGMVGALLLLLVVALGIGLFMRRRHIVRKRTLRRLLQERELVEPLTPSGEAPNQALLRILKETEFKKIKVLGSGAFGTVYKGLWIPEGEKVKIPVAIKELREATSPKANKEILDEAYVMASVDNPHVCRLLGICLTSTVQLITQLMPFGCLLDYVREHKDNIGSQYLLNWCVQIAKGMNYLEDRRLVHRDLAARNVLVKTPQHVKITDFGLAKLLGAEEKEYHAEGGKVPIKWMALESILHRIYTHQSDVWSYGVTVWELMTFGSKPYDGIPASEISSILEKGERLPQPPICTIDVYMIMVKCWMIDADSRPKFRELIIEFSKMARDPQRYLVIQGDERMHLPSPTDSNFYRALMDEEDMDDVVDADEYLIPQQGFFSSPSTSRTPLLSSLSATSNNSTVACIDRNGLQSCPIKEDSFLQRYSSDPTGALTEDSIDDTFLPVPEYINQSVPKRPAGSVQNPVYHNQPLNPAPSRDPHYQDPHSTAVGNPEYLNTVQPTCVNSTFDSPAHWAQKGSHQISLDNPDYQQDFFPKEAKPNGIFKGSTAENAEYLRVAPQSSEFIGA
Series [19] has as its target T1, Epidermal growth factor receptor. The series can be described thus: Binding affinity to human partial length EGFR L858R mutant (R669 to V1011 residues) expressed in bacterial expression system by kinomescan assay. An outline of the steps:
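Competition binding against an immobilized active-site-directed ligand; bound kinase quantified by qPCR of its DNA tag. Kd taken from duplicate 11-point dose-response curves.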

A short description of series [20]: Half life in rat S9 fraction. The format is ADME, subcellular.

T1 sequence (P00533 25-1210 L858R limits assumed): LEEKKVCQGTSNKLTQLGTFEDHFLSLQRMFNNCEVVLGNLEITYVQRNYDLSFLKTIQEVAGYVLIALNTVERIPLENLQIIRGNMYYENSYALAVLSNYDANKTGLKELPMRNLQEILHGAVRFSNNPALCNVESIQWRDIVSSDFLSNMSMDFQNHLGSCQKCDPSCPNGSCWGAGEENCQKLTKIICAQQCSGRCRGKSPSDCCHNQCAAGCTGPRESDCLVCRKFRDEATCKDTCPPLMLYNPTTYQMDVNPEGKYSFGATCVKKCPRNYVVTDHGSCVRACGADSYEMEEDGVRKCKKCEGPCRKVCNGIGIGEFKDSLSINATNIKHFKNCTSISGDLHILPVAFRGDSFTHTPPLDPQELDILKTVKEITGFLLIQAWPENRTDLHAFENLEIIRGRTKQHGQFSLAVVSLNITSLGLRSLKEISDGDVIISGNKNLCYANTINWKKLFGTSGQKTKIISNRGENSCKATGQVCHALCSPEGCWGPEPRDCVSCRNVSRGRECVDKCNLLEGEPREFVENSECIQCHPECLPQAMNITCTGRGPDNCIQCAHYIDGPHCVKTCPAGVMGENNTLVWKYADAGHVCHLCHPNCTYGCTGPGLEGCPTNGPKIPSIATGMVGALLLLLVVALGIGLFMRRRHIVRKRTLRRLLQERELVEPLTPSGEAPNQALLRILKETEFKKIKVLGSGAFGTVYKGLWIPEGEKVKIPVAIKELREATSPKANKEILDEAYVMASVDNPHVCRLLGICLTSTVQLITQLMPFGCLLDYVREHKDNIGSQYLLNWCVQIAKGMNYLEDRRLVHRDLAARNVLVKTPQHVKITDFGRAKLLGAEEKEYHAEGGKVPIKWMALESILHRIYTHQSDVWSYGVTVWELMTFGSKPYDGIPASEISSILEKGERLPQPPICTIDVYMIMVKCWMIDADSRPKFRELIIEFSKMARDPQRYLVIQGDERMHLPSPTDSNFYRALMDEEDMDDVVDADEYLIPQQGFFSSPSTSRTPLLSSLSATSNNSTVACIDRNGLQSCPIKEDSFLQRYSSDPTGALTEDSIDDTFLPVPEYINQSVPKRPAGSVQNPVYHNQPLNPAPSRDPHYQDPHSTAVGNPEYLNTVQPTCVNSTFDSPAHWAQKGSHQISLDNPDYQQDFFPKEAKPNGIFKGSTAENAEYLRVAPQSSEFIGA
Sequence of Epidermal growth factor receptor (Homo sapiens, UniProt P00533, E746-A750DEL) (P00533 whole entry E746-A750del, looked up): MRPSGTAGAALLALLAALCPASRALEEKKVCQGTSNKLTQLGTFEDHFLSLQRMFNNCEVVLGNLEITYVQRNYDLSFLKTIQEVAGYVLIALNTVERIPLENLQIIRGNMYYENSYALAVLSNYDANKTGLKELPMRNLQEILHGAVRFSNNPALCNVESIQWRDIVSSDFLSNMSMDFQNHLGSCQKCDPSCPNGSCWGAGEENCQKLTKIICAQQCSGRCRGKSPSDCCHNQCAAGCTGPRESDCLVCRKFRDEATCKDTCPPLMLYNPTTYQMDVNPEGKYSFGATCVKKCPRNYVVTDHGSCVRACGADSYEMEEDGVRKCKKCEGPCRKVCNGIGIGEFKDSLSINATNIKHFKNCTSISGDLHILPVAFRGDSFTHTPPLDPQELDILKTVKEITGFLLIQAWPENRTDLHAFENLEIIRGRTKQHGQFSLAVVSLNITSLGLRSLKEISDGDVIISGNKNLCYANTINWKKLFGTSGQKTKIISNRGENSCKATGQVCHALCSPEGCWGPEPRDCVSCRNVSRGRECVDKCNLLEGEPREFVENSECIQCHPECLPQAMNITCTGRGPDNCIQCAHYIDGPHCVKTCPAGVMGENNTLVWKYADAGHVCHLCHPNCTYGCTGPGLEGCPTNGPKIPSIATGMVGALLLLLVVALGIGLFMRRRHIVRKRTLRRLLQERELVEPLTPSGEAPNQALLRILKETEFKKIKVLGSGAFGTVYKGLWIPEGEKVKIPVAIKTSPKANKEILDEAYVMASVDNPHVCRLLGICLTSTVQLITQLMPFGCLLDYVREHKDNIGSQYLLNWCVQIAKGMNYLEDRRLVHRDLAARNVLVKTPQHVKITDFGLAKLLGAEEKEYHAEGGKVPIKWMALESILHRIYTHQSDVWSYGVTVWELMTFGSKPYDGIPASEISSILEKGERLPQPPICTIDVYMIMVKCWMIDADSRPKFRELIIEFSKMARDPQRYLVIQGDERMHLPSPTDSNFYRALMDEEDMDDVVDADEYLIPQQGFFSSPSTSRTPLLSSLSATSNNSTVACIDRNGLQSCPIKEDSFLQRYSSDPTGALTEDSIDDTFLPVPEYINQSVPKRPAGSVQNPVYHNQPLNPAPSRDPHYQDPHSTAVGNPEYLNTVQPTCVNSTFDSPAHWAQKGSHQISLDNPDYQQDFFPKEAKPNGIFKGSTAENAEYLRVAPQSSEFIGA

For orientation: GI50 means the concentration at which growth is held to half of that of the control. High values mean less potent growth inhibition, low ones more potent growth inhibition. Regarding `COc1cc2ncnc(Nc3ccc(Oc4ccc(C)nc4)c(C)c3)c2cc1NC(=O)CC1CCSS1` (stereo not given), the values for the CC50 in the series on CCRF-CEM [1], in the series with MOLT-4 [2] and in the series with NCI-H322M [3] were greater than 50000 nM, greater than 2600 nM and greater than 50000 nM, respectively. Also, the GI50 in the series on CCRF-CEM [4] came to 220 nM; in the series with MOLT-4 [6], 160 nM; with A549 it was 760 nM; with NCI-H460 it was 110 nM; in the series with NCI-H322M [9], 1070 nM. In addition, the TI in the series with MOLT-4 [5] was 16.2; with NCI-H322M [7], greater than 46.7; in the series with CCRF-CEM [8], greater than 227.
Broadly, the Kd is the concentration at which binding is half-saturated. A low value points to tighter binding. For the compound `CC(=O)SCC(CSC(C)=O)C(=O)Nc1cc2c(Nc3ccc(OCc4cccc(F)c4)c(Cl)c3)c(C#N)cnc2cc1OC[C@H](O)CO`, the Kd in [10] is 60 nM; in series [11], 58 nM; in series [12], 2.1 nM; in [13], 5.9 nM.
One may read the half-life as how long it takes for the measured level to halve. Turning to `O=c1ccc2ccc(O)cc2o1` [UMBELLIFERONE], the half-life in series [14] is 26.6 min.
By IC50 is commonly meant the point on the concentration scale where inhibition reaches its midpoint. Low values mean greater potency in that assay, high ones weaker potency in that assay. `CCOc1cc2ncc(C#N)c(Nc3ccc(OCc4cccc(F)c4)c(Cl)c3)c2cc1NC(=O)C1CSSC1` gave a dissociation constant Kd in series [15] of 110 nM. Moreover, the IC50 in series [16] amounted to 730 nM; in series [17] it was 18 nM; in [18] it was 210 nM. Also, in the series listed under Homo sapiens, the Ratio IC50 was greater than 25.
As for `CCOc1cc2ncc(C#N)c(Nc3ccc(F)c(Cl)c3)c2cc1NC(=O)CCCCC1CCSS1` (stereo not given), the 50% inhibitory concentration (IC50) in series [17] was 420 nM.
On the same count and under the same terms, next, `N#Cc1cnc2ccc(NC(=O)C3CSSC3)cc2c1Nc1ccc(OCc2cccc(F)c2)c(Cl)c1`: 199 nM.
Regarding `N#Cc1cnc2cc(OC[C@H](O)CO)c(NC(=O)C3CSSC3)cc2c1Nc1ccc(OCc2cccc(F)c2)c(Cl)c1`, the IC50 in series [17] was 20 nM; in series [18] it was 256 nM.
The compound `CCOc1cc2ncc(C#N)c(Nc3ccc(F)c(Cl)c3)c2cc1NC(=O)CC1CCSS1` (stereo not given) registered a half-maximal inhibitory concentration (IC50) in series [17] of 300 nM.
Regarding `N#Cc1cnc2ccc(NC(=O)CC3CCSS3)cc2c1Nc1ccc(OCc2cccc(F)c2)c(Cl)c1` (stereo not given), the IC50 in series [16] amounted to 730 nM; in series [17], 36 nM; in [18], 164 nM. The Ratio IC50 in the series listed under Homo sapiens was greater than 25.
With `COc1cc2ncnc(Nc3ccc(OCc4cccc(F)c4)c(Cl)c3)c2cc1NC(=O)CC1CCSS1` (stereo not given), the IC50 in series [17] turned out to be 5.8 nM; in series [18], 25 nM.
For the compound `COc1cc2ncnc(Nc3ccc(Oc4ccc(C)nc4)c(C)c3)c2cc1NC(=O)C1CSSC1`, the results for the IC50 in [16], in [17] and in [18] were 590 nM, 413 nM and 658 nM, respectively. For the same compound, the Ratio IC50 in the series filed under Homo sapiens was 1.4.
As for `CCOc1cc2ncc(C#N)c(Nc3ccc(OCc4cccc(F)c4)c(Cl)c3)c2cc1NC(=O)C(CSC(C)=O)CSC(C)=O`, the values for the dissociation constant Kd in series [19] and in series [15] were 16 nM and 180 nM, respectively. Besides, the half-inhibitory concentration (IC50) came out at 26.8 nM in series [17] and 340 nM in [18].
As for `Cc1ccc(Oc2ccc(Nc3c(C#N)cnc4ccc(NC(=O)CC5CCSS5)cc34)cc2C)cn1` (stereo not given), the concentration for half-maximal inhibition (IC50) in series [16] was greater than 10000 nM; in [17] it was greater than 10000 nM; in [18], 8630 nM.
The compound `CCOc1cc2ncc(C#N)c(Nc3ccc(OCc4cccc(F)c4)c(Cl)c3)c2cc1NC(=O)CCCCC1CCSS1` (stereo not given) returned a dissociation constant Kd in series [19] of 32 nM. Also, the IC50 in series [17] came out at 33 nM; in series [18], 730 nM.
Consider `CCOc1cc2ncc(C#N)c(Nc3ccc(F)c(Cl)c3)c2cc1NC(=O)C1CSSC1`, for which half-maximal inhibition in series [17] (IC50) was put at 219 nM.
On to `COc1cc2ncnc(Nc3ccc(OCc4cccc(F)c4)c(Cl)c3)c2cc1NC(=O)C1CSSC1`, for which the figures for the concentration for half-maximal inhibition (IC50) in series [17] and in [18] were 6.5 nM and 76 nM, respectively.
Regarding `CC(C)NCC(O)COc1cccc2ccccc12` (stereo not given) [PROPRANOLOL], in [20], the half-life came out at 27.5 min.
As for `N#Cc1cnc2cc(OC[C@@H](O)CO)c(NC(=O)C3CSSC3)cc2c1Nc1ccc(OCc2cccc(F)c2)c(Cl)c1`, the dissociation constant Kd in series [10] came out at 16 nM; in series [11] it was 8.4 nM; in series [12] it was 0.7 nM; in series [13], 1.9 nM. In addition, the concentration for half-maximal inhibition (IC50) is 167 nM in series [16], 9 nM in series [17] and 125 nM in series [18]. The Ratio IC50 in the series filed under Homo sapiens is greater than 25.
`Cc1ccc(Oc2ccc(Nc3c(C#N)cnc4ccc(NC(=O)C5CSSC5)cc34)cc2C)cn1`: the IC50 in series [17] and in series [18] was greater than 10000 nM in each case.

The values are drawn from ChEMBL document CHEMBL4387720, “Lead generation of 1,2-dithiolanes as exon 19 and exon 21 mutant EGFR tyrosine kinase inhibitors” (Bioorg Med Chem Lett, 2019).
